# Assay outcomes deposited in PubChem BioAssay by several laboratories.
# Xi reactivation = X-chromosome reactivation activator; AID 743238; XiGFP mouse fibroblasts, % GFP-positive cells imaging, 3 d; cells co-treated with 5-aza-dC sensitizer; scaled so ellipticine positive control = 100%; activation, % at 7.58 µM; 0.055% of 360,000 active;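 active = mean normalized replicate activation at least 10% and every replicate at or above 10%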;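 note: 0% = median of on-plate neutral control wells and 100% = ellipticine 6 µM median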
#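 System: SV40-immortalized XiGFP fibroblast cells, line 68-5-11 / Incubation: 3-day compound exposure, then 15 min fixation at room temperature / Compound: single concentration per compound, delivered by pin transfer / Buffer or medium: DMEM plus 5-aza-dC sensitizer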
# Rpn11 block = Rpn11 (human) deubiquitinase inhibition | O00487 | human 26S proteasome, Ub4-pepOG fluorescence polarization; 20S core pre-blocked with epoxomicin | inhibition, % at 20 µM | 0.59% of 360,000 active | AID 588493;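 active = inhibition at 20 µM, scaled to each plate's controls, above about 33%, limit read from the data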
# Target sequence (O00487 whole entry, looked up): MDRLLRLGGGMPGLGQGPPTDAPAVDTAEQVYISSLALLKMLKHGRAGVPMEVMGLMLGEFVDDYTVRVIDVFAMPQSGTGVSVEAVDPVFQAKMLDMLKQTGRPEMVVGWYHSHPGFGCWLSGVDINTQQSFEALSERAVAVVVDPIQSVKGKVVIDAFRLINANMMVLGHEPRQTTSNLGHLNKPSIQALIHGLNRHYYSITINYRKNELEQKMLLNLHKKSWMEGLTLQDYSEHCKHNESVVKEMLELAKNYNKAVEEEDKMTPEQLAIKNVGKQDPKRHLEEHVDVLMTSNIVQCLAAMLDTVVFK
# aDG glyco act = alpha-DG glycosylation activation; Pro5-aDG cells, alpha-DG glycosylation AlphaScreen (IIH6); 0% Pro5, 100% B10-LARGE cell signal; activation, % at 10 µM; 0.22% of 360,000 active; AID 624168;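 active = activation of at least 8% versus controls, or a plate z-score of at least 8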;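 note: Pro5 are CHO cells carrying HIG-tagged alpha-DG that lacks glycosylation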
# HNF4A DNA FP = change in binding of human HNF4 alpha to DNA | AID 1224865 | activity change, % at 10 µM | 0.3% of 360,000 active | HNF4a-FITC DNA binding, fluorescence polarization, 1 h; in the data active = activity change above about 30%, passing the limit was not always enough
# CSN inh = blocks human CSN-mediated cullin deneddylation; 0.38% of 360,000 active; inhibition, % at 12.5 µM; Purified CSN, SCF-Nedd8-OG deneddylation, fluorescence polarization; AID 651999; Q92905;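 active = pattern-corrected inhibition above about 35%, with an unprinted fluorescence ratio check between 0.5 and 1.5, limit read from the data, passing the limit was not always enough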;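 note: 0% = enzyme with substrate and 100% = substrate without enzyme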
# Target sequence (Q92905 whole entry, looked up, one chain of several): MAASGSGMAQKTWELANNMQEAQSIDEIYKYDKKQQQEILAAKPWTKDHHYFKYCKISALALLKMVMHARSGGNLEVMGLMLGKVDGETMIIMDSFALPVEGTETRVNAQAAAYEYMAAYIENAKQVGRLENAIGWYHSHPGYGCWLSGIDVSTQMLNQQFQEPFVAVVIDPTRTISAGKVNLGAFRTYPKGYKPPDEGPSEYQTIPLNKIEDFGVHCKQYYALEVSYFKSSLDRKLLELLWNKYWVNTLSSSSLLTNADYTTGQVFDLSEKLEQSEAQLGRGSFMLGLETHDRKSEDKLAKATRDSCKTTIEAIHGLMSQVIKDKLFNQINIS
#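 Test system: purified human Csn5 enzyme expressed in HEK293T cells. Amount: 0.24 nM enzyme. Reagent: SCFSkp2-Nedd8OG substrate at 10 nM final. Schedule: 90 min incubation of compound, enzyme and substrate at room temperature. Detection: fluorescence polarization. Read-out: % inhibition of substrate cleavage by Csn5.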
# TPT1 inh = inhibitors of Candida albicans tRNA 2'-phosphotransferase TPT1. recombinant caTPT1, FP RNA substrate dephosphorylation. inhibition, % at 5 µM. 0.81% of 300,000 active. AID 1962;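 active = inhibition above the mean of all tested compounds plus 3 SD, set per screening campaign, cut at about 24% in these data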;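 note: plate controls were DMSO alone for no effect and ferristatin control at 100 nM for full effect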
# aDG glyco conf = alpha-DG glycosylation activation, confirmation; shares compounds with aDG glyco act; Pro5-aDG cells, IIH6 AlphaLISA; scaled to LARGE-overexpressing B10 cells as 100%; activation, % at 10 µM (by protocol); 17% of 600 active;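 active = activation of at least 7% in one or more replicates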;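 note: cells exposed to compound for two days before detection; 0% = DMSO-treated Pro5 cells and 100% = DMSO-treated B10-LARGE cells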
# Active calls of the source: *; nt = no result shown. A selection: hits, their analogues and other compounds. The true share with any hit is near 1.3%.
SMILES,Xi reactivation,Rpn11 block,aDG glyco act,HNF4A DNA FP,CSN inh,TPT1 inh,aDG glyco conf
CCn1c2c(c(=N)c3ccccc31)CCC2,0,0,3.4*,-4,-2,-1,0
CN(C)/C=C1\Oc2ccc3ccccc3c2C1=O,0,1,0,-1,-1,0,nt
COC(=O)c1ccc(CNC(=O)Cn2cnc3c(NCc4ccccc4)ncnc32)cc1,0,0,8.3*,0,-3,nt,1
O=[N+]([O-])c1cccc(/C=C/c2ccc3cccc(O)c3n2)c1,0,4,0,2,-5,-1,nt
CC(C)COC(=O)N(C)C[C@@H]1OCc2cnnn2CCCC(=O)N([C@H](C)CO)C[C@@H]1C,0,-11,7.2*,-2,1,nt,0
Cc1ccc(C(=O)C[n+]2ccc(Cc3ccccc3)cc2)cc1,0,2,0,1,-2,0,nt
O=C(C[C@@H]1C=C[C@@H](NC(=O)Nc2cc(F)ccc2F)[C@H](CO)O1)NCc1ccccn1,0,nt,nt,nt,nt,nt,nt
CCN(CC)C(=O)c1sc(NC(=O)c2ccc3c(c2)OCO3)c(C#N)c1C,nt,-6,0,-3,4,0,nt
Cc1ccc(NC(=O)Cc2nn(C)c(=O)c3ccccc23)cc1F,nt,-3,10*,2,-4,-1,2
Cc1ccc(C)c(N2CCN(C(=O)CCCN3C(=S)NC(C)(C)CC3C)CC2)c1 (stereo unspecified),0,-9,7.9*,1,-6,2,4
Cc1onc(-c2ccccc2)c1C(=O)N/N=C/c1ccc([N+](=O)[O-])s1,nt,1,6.0*,1,7,2,3
CCOC1=C2CN(S(=O)(=O)c3ccc(C)cc3)[C@H](c3ccccc3)C[C@@H]2N(S(=O)(=O)c2ccc(C)cc2)[C@H](c2ccccc2)C1,0,4,6.8*,3,-5,nt,-1
CCC(=O)Nc1ccc2c(c1)C(=O)N(C)C[C@@H](OC)[C@@H](C)CN(Cc1cccc(F)c1)[C@H](C)CO2,1,nt,nt,nt,nt,nt,nt
COc1ccc(Cl)cc1C(=O)NNC(=O)c1cccc([N+](=O)[O-])c1,0,1,3.3*,2,0,-2,0
Cc1nc(NC(C)c2ccccc2)c2oc3ccccc3c2n1 (stereo unspecified),nt,-1,6.7*,0,-2,4,0
Cc1cc(C(=O)Nc2cccc3c2O[C@H](CN(C)C(=O)Nc2cccc4ccccc24)[C@H](C)CN([C@H](C)CO)C3=O)n(C)n1,0,nt,nt,nt,nt,nt,nt
COc1cccc(N2CCN(c3ccc([N+](=O)[O-])cn3)CC2)c1,0,9,3.4*,-2,0,-4,0
O=C(COC(=O)c1ccc(O)cc1O)N=c1sccn1Cc1ccccc1Cl,0,-4,0,-1,0,1,nt
Cc1ccccc1-c1ccc([C@@H]2[C@H]3CN(C(=O)Cc4ccccn4)CC(=O)N3[C@H]2CO)cc1,0,nt,nt,nt,nt,nt,nt
O=C(CN1C2=NCCCN2c2ccccc21)c1ccc([N+](=O)[O-])cc1,0,0,7.5*,-3,3,1,1
COc1ccccc1NS(=O)(=O)c1cccc(C(=O)N/N=C/c2ccc3c(c2)OCCO3)c1,0,4,0,4,0,2,nt
COc1ccc(Cn2c(-c3ccc(OC)cc3)nc3c(c(=O)c4ccccc4n3C)c2=O)cc1,nt,nt,nt,nt,nt,-2,nt
CC(Oc1ccccc1F)C(=O)NNC(=O)C1CC(=O)N(c2ccc3c(c2)OCCO3)C1 (stereo unspecified),-1,-1,0,-1,3,4,nt
C[C@@H]1CN(C)C(=O)Cc2cc(N)ccc2O[C@@H]1CN(C)C(=O)OC(C)(C)C,0,nt,nt,nt,nt,nt,nt
CC(=O)Nc1nc(CC(=O)c2ccccc2)cs1,0,9,8.4*,6,-2,1,1
SMILES,Xi reactivation,Rpn11 block,aDG glyco act,HNF4A DNA FP,CSN inh,TPT1 inh,aDG glyco conf
O=C(N/N=C/c1ccc2c(c1)OCO2)c1cc(-c2ccccc2)nc2ccccc12,0,33,1,0,-1,2,nt
Cc1ccc2nc(-c3ccc(F)cc3)c(CC3CCCCC3)n2c1,0,nt,8.8*,-2,6,nt,0
c1csc(-c2nc3c4ccccc4c4ccccc4c3[nH]2)c1,nt,16,5.5*,8,6,0,4
Cc1c(Br)c([N+](=O)[O-])nn1CC(=O)N1CCCc2ccccc21,nt,-4,4.4*,-2,-1,-4,-1
Brc1cccc(-c2nc3c4ccccc4ccn3c2CC2CCCCC2)c1,1,nt,15*,8,5,nt,5.8*
CN(C)C(=O)C[C@@H]1CC[C@@H]2[C@H](COC[C@H](O)CN2Cc2nccs2)O1,1,nt,nt,nt,nt,nt,nt
O=C(CCN1C(=O)COc2ccccc21)NCCCN1CCCC1,0,-4,6.4*,4,4,3,2
CCOC(=O)/C=c1\s/c(=C(\C#N)C(N)=O)n(-c2ccccc2)c1=O,0,-4,0,2,-1,5,nt
COc1ccc(CN2C(=O)C(CC(=O)NC3CCCC3)CC(C(=O)N(C(C)C)C(C)C)=C2C)cc1 (stereo unspecified),0,-2,5.0*,-5,-1,nt,1
C[C@@H]1CN([C@H](C)CO)C(=O)c2cc(NC(=O)Cc3cn(C)c4ccccc34)ccc2O[C@@H]1CN(C)Cc1ccc(C(=O)O)cc1,-1,nt,nt,nt,nt,nt,nt
NS(=O)(=O)c1ccc(N/N=C/c2cn(-c3ccccc3)nc2-c2ccccc2)c([N+](=O)[O-])c1,1,7,0,2,-3,4,nt
O=C(CN1CCOCC1)NCC[C@@H]1CC[C@H](NC(=O)Nc2ccccc2)[C@@H](CO)O1,0,nt,nt,nt,nt,nt,nt
COc1ccc2[nH]c3c(N4CCN(Cc5ccc6c(c5)OCO6)CC4)ncnc3c2c1,nt,-4,8.3*,-2,-3,3,3
CCOCCCNC1=C(Cl)C(=O)c2ccccc2C1=O,0,1,2,4,4,-7,nt
